How the values were obtained:
[1] = target: T1, 3',5'-cyclic-AMP phosphodiesterase 4D (Homo sapiens, UniProt Q08499); test: Inhibition of human PDE4D2 catalytic domain (86 to 413 amino acids) expressed in Escherichia coli strain BL21 at 10 uM after 15 mins using [3H]-cAMP by liquid scintillation counting
Outline: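 Single-point primary screen of percent inhibition against PDE4D2 at an initial concentration of 10 μM, using [3H]cAMP as substrate and liquid scintillation counting of radioactivity. Enzyme was produced using LB medium. Rolipram served as the reference inhibitor. The method follows the authors' earlier reports.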

[2] = target: T1, 3',5'-cyclic-AMP phosphodiesterase 4D; test: Inhibition of human PDE4D2 catalytic domain (86 to 413 amino acids) expressed in Escherichia coli strain BL21 after 15 mins using [3H]-cAMP by liquid scintillation counting
Outline: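 IC50 determined against PDE4D2 only for compounds that gave more than 50% inhibition in the 10 μM primary screen. Substrate was [3H]cAMP and read-out was liquid scintillation counting. Enzyme was produced using LB medium. Rolipram served as the reference inhibitor. The method otherwise follows the authors' earlier reports.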

T1 sequence (Q08499 whole entry, the tested form may be a part): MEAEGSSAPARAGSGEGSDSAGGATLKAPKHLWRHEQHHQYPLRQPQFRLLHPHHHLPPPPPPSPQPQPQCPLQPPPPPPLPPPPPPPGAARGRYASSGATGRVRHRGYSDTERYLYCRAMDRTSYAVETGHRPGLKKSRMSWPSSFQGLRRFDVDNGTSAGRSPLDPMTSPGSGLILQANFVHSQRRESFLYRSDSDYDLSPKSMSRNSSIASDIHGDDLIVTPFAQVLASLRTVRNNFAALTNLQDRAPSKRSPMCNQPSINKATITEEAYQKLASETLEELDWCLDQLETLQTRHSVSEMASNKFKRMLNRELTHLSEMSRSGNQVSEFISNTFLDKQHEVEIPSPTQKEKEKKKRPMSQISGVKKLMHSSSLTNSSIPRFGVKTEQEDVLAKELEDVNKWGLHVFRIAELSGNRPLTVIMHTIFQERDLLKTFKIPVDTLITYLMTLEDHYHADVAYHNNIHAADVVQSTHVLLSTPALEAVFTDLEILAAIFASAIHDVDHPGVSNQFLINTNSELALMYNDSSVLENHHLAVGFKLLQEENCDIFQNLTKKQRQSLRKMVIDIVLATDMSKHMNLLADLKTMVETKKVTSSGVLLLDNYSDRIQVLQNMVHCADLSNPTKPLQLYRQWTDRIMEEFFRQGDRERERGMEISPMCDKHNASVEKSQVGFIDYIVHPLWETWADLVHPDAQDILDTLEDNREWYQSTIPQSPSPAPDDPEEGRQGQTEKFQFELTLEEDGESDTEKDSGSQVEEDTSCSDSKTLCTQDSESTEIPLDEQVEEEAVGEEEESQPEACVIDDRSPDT

SMILES: CCC(CC[C@H](O)/C=C/[C@@H]1[C@@H](C/C=C\CCCC(=O)OC)[C@@H](OC(C)=O)C[C@H]1OC(C)=O)OC(C)=O (stereo partly specified)
- inhibition [1]: 11.4%

SMILES: CCCCC[C@@H](/C=C/[C@@H]1[C@@H](C/C=C\CCCC(=O)OC)[C@@H](OC(C)=O)C[C@H]1OC(C)=O)OC(C)=O
- IC50 [2]: 1.4 µM
- inhibition [1]: 94.6%

SMILES: CCC(CC[C@H](O)/C=C/[C@@H]1[C@@H](C/C=C\CCCC(=O)OC)[C@@H](O)C[C@H]1OC(C)=O)OC(C)=O (stereo partly specified)
- inhibition [1]: -6.05%

SMILES: CCCCC[C@@H](/C=C/[C@@H]1[C@@H](CCCCCCC(=O)OC)[C@@H](O)C[C@H]1OC(C)=O)OC(C)=O
- inhibition [1]: 41.7%

SMILES: CCC(=O)CC[C@H](O)/C=C/[C@@H]1[C@@H](C/C=C\CCCC(=O)OC)[C@@H](O)C[C@H]1OC(C)=O
- inhibition [1]: 21.9%

SMILES: CCC(CC[C@H](O)/C=C/[C@@H]1[C@@H](C/C=C\CCCC(=O)O)[C@@H](O)C[C@H]1OC(C)=O)OC(C)=O (stereo partly specified)
- inhibition [1]: 3.12%

SMILES: CCC(=O)CC[C@H](O)/C=C/[C@@H]1[C@@H](C/C=C\CCCC(=O)O)[C@@H](O)C[C@H]1O
- inhibition [1]: 10.1%

SMILES: CCC(=O)CC[C@@H](/C=C/[C@@H]1[C@@H](C/C=C\CCCC(=O)OC)[C@@H](O)C[C@H]1OC(C)=O)OC(C)=O
- IC50 [2]: 12.1 µM
- inhibition [1]: 57.2%

SMILES: CCC(CC[C@@H](/C=C/[C@@H]1[C@@H](C/C=C\CCCC(=O)OC)[C@@H](O)C[C@H]1OC(C)=O)OC(C)=O)OC(C)=O (stereo partly specified)
- inhibition [1]: 38.7%

SMILES: CCCCC[C@@H](/C=C/[C@@H]1[C@@H](/C=C/CCCCC(=O)OC)[C@@H](O)C[C@H]1OC(C)=O)OC(C)=O
- IC50 [2]: 7.2 µM
- inhibition [1]: 57.3%

SMILES: CCC(CC[C@@H](/C=C/[C@@H]1[C@@H](C/C=C\CCCC(=O)OC)[C@@H](OC(C)=O)C[C@H]1OC(C)=O)OC(=O)[C@@](OC)(c1ccccc1)C(F)(F)F)OC(C)=O (stereo partly specified)
- inhibition [1]: 15.1%

SMILES: CCC(CC[C@@H](/C=C/[C@@H]1[C@@H](C/C=C\CCCC(=O)OC)[C@@H](OC(C)=O)C[C@H]1OC(C)=O)OC(C)=O)OC(C)=O (stereo partly specified)
- IC50 [2]: 3.7 µM
- inhibition [1]: 66.5%

SMILES: CCC(=O)CC[C@@H](/C=C/[C@@H]1[C@@H](C/C=C\CCCC(=O)OC)[C@@H](OC(C)=O)C[C@H]1OC(C)=O)OC(C)=O
- IC50 [2]: 10.6 µM
- inhibition [1]: 65%

SMILES: CCCCC[C@@H](/C=C/[C@@H]1[C@@H](C/C=C\CCCC(=O)OC)[C@@H](OC(C)=O)C[C@H]1O)OC(C)=O
- IC50 [2]: 4.7 µM
- inhibition [1]: 74.7%

SMILES: CCC(=O)CC[C@H](O)/C=C/[C@@H]1[C@@H](C/C=C\CCCC(=O)O)[C@@H](O)C[C@H]1OC(C)=O
- inhibition [1]: 26%

SMILES: CCC(CC[C@@H](/C=C/[C@@H]1[C@@H](C/C=C\CCCC(=O)OC)[C@@H](OC(C)=O)C[C@H]1OC(C)=O)OC(=O)[C@](OC)(c1ccccc1)C(F)(F)F)OC(C)=O (stereo partly specified)
- inhibition [1]: 28.4%

SMILES: CCC(O)CC[C@H](O)/C=C/[C@@H]1[C@@H](C/C=C\CCCC(=O)O)[C@@H](O)C[C@H]1O (stereo partly specified)
- inhibition [1]: -3.93%

SMILES: CCC(CC[C@@H](/C=C/[C@@H]1[C@@H](C/C=C\CCCC(=O)OC)[C@@H](OC(=O)[C@](OC)(c2ccccc2)C(F)(F)F)C[C@H]1OC(C)=O)OC(=O)[C@](OC)(c1ccccc1)C(F)(F)F)OC(C)=O (stereo partly specified)
- IC50 [2]: 3.6 µM
- inhibition [1]: 58%

SMILES: CCC(CC[C@@H](/C=C/[C@@H]1[C@@H](C/C=C\CCCC(=O)OC)[C@@H](OC(=O)[C@@](OC)(c2ccccc2)C(F)(F)F)C[C@H]1OC(C)=O)OC(=O)[C@@](OC)(c1ccccc1)C(F)(F)F)OC(C)=O (stereo partly specified)
- IC50 [2]: 5.9 µM
- inhibition [1]: 51.1%

SMILES: CCC(=O)CC[C@@H](/C=C/[C@@H]1[C@@H](C/C=C\CCCC(=O)O)[C@@H](O)C[C@H]1OC(C)=O)OC(C)=O
- IC50 [2]: 16.9 µM
- inhibition [1]: 50.4%

SMILES: CCCCC[C@@H](/C=C/[C@@H]1[C@@H](C/C=C\CCCC(=O)OC)[C@@H](O)C[C@H]1OC(C)=O)OC(C)=O
- IC50 [2]: 5.5 µM
- inhibition [1]: 71.9%

From ChEMBL document CHEMBL3352813, “Prostaglandin Derivatives: Nonaromatic Phosphodiesterase-4 Inhibitors from the Soft Coral Sarcophyton ehrenbergi” (J Nat Prod, 2014)
